“Also recorded” adds a separate entry of the source. Like-named read-outs stand apart in the source and are kept apart here. Each block holds one substance with its values, some of them ahead of it.
Columns and labels:
DA rats with EAE [1] = assay: EAE treatment with p1 as such or encapsulated in SUV / mSUV; assay type: in vivo, Dark Agouti (DA) rats; details: s.c.; mean disease score vs no treatment; p1 n=8, p1 SUV n=10, p1 mSUV n=9
DA rats with EAE [2] = assay: EAE treatment with mSUV-encapsulated MBP peptides, disease scores; assay type: in vivo, Dark Agouti (DA) rats; details: for disease course / therapeutic effect in words: 6 daily s.c. injections from d 7 after EAE induction, mean disease score; for delta: ranking of overall difference in MDS from the placebo group: ascending series, placebo = empty mSUV
DA rats = details: cited from earlier work
[3] = tested on: Spinal cords of DA rats with EAE; assay: Spinal cord histology, gliosis and demyelination; assay type: in vivo, Dark Agouti (DA) rats
Method in brief: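 Symptomatic EAE DA rats were dosed subcutaneously once daily for 6 d and followed for 28 d. Paraffin-embedded spinal cord sections were stained with hematoxylin–eosin and luxol fast blue and scored blind on 0–3 scales. Gliosis grades were mild (5–10 cells/focus), moderate (10–50 cells/focus) and severe (>50 cells/focus), and demyelination ran from none (0) to severe (3).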

[4] = tested on: autoAbs to full-length MBP; assay: Serum anti-MBP autoAbs; assay type: in vivo, DA rats; details: ELISA, vs control/placebo group
Method in brief: (§1)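 Wells were coated overnight at 4°C with MBP or Trx-fused MBP peptides (10 μg/ml, 100 mM carbonate/bicarbonate, pH 9.0) and blocked with 2% BSA for 1 h at 37°C. Rat sera were diluted 100- to 50,000-fold in PBS-Tween/0.5% BSA, with 5 USP units/ml heparin for MBP, and incubated 1 h at 37°C. HRP anti-rat (1:4000, 1 h, 37°C) and TMB followed, with a phosphoric acid stop and OD₄₅₀ read-out.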

[5] = tested on: autoAbs to MBP epitope 81–103; assay: Serum autoAbs; assay type: in vivo, DA rats; details: ELISA, vs control/placebo group
Method in brief: as §1

[6] = tested on: autoAbs to MBP epitope 146–170; assay: Serum autoAbs; assay type: in vivo, DA rats; details: ELISA, vs control/placebo group
Method in brief: as §1

IL-2 = assay: Immunostaining of spinal cord for IL-2; assay type: in vivo, DA rats; details: immunohistochemistry
Method in brief: (§2)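 EAE DA rats with symptoms got single daily subcutaneous injections of liposome formulations, reference drug or placebo for 6 d and were followed for 28 d. Spinal cords were fixed, dehydrated and paraffin-embedded, and sections were immunostained for IL-2, IFNγ or BDNF per the antibody makers' protocols. Scoring was blinded, against nonimmunized rats and untreated EAE rats.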

IFNγ = assay: Immunostaining of spinal cord for IFNγ; assay type: in vivo, DA rats; details: immunohistochemistry
Method in brief: as §2

BDNF = assay: Immunostaining of CNS / spinal cord for BDNF; assay type: in vivo, DA rats; details: immunohistochemistry, vs placebo
Method in brief: as §2

[7] = tested on: regulatory Th2 cells; BDNF expression; details: cited from earlier work
[8] = tested on: circulating polyclonal anti-MBP Abs from DA rats; assay type: binding; details: SPR; DA rats immunized with MBP63–81

Substance: p1: immunodominant MBP peptide MBP46–62, as such (without liposomes) (FGEADANQNNGTSSQDT; UniProt P02686 46-62, looked up, fragment)
- therapeutic effect on EAE (DA rats with EAE [1]): no detectable therapeutic effect
- disease course / therapeutic effect in words (DA rats with EAE [2]): no therapeutic effect; also recorded: no detectable therapeutic activity
- delta: ranking of overall difference in MDS from the placebo group (DA rats with EAE [2]): p1 ≪ p2 mSUV ≈ p3 mSUV < p1 mSUV ≈ Copaxone < p123 mSUV

Substance: GPBP68–88: fragment of the guinea pig myelin basic protein (HYGSLPQKSQRSQDENPVVHF; UniProt P25188 68-88, looked up, fragment)
- capability to induce EAE in DA rats (DA rats): slightly

Substance: glatiramer acetate [Copaxone]
- median maximum disease score vs placebo (DA rats with EAE [2]; 6 daily s.c. injections from d 7, Wilcoxon test, P < 0.05): significantly differed from the placebo group
- disease course / therapeutic effect in words (DA rats with EAE [2]): significantly suppressed protracted EAE
- delta: ranking of overall difference in MDS from the placebo group (DA rats with EAE [2]): p1 ≪ p2 mSUV ≈ p3 mSUV < p1 mSUV ≈ Copaxone < p123 mSUV
- degree of demyelination, luxol fast blue staining [3]: reduced
- serum concentration of autoAbs to full-length MBP [4]: significant decrease
- serum autoAbs to MBP epitope 81–103 [5]: down-regulated
- serum autoAbs to MBP epitope 146–170 [6]: down-regulated
- IL-2 in spinal cord (IL-2): significantly down-regulated
- IFNγ in spinal cord (IFNγ): significantly down-regulated
- BDNF in CNS (BDNF): enhanced production of BDNF
- induction of regulatory Th2 cells, cytokines and BDNF [7]: known to stimulate BDNF expression
- induction of regulatory Th2 cells, cytokines and BDNF ([7]; listed as glatiramer acetate): induces the population of regulatory Th2 cells to become capable of crossing the BBB and producing anti-inflammatory cytokines IL-4, IL-6, IL-10, and brain-derived neurotrophic factor

Substance: MBP62–75: major encephalitogenic peptide in DA rats (WLKQSRSPLPSHAR; UniProt P02688 62-75, looked up, fragment)
- immunodominance of encephalitogenic peptide in DA rats (DA rats): not immunodominant

Substance: GPBP62–84: fragment of the guinea pig myelin basic protein (HAARTTHYGSLPQKSQRSQDENP; UniProt P25188 62-84, looked up, fragment)
- capability to induce EAE in DA rats (DA rats): capable to induce EAE in DA rats

- binding of autoAbs [8]: not detected
Substance: MDHARHGFLPRH

Reference: publication PMC3528315 (The FASEB Journal, 2013)
